# Results of several laboratories.
# Protocols differ between the studies behind these lines.
# PIK3CB: Phosphatidylinositol 4,5-bisphosphate 3-kinase catalytic subunit beta isoform (PIK3CB, Homo sapiens, UniProt P42338)
Compound,target,test,conditions,quantity,value
Cc1ccc(NC(=O)c2ccnc(C(F)(F)F)c2)cc1-c1cc(OCCO)nc(N2CCOCC2)c1,PIK3CB,binding,1 µM,remaining binding,100%
C1=C/COCc2cc(ccc2OCCN2CCCC2)Nc2nccc(n2)-c2cccc(c2)COC/1,PIK3CB,binding,0.1 µM,remaining binding,98%
Cc1nc(NC(=O)N2CCC[C@H]2C(N)=O)sc1-c1ccnc(C(C)(C)C(F)(F)F)c1,PIK3CB,"enzyme activity, inhibitor, ADP detection",10 µM,inhibition,82.9%
CC(C)S(=O)(=O)c1ccc2nccc(Nc3ccc4sc(C5CCCC5)nc4c3)c2c1,"Phosphatidylinositol 4,5-bisphosphate 3-kinase catalytic subunit beta isoform, with p85 (PIK3CB, Homo sapiens, UniProt P42338)","enzyme activity, inhibitor",1 µM,activity vs control,97%
C=CC(=O)N1CCC[C@@H](n2nc(-c3ccc(Oc4ccccc4)cc3)c3c(N)ncnc32)C1,PIK3CB,"enzyme activity, inhibitor",1 µM,inhibition,2%
CN1CCN(C(=O)c2ccc(NC(=O)Nc3ccc(N(C)c4ccnc(Nc5ccc(CS(C)(=O)=O)cc5)n4)cc3)cc2)CC1,PIK3CB,binding,1 µM,remaining binding,100%
CC#CC(=O)N1CCC[C@H]1c1nc(-c2ccc(C(=O)Nc3ccccn3)cc2)c2c(N)nccn12,PIK3CB,"enzyme activity, inhibitor",1 µM,inhibition,0%
CCCCC(=O)Nc1ccc(-c2ccc3ncn(CCC)c(=O)c3c2)cn1,PIK3CB,"binding, competition with immobilised ligand",0.5 µM,remaining binding,100%
